Laboratory results from ChEMBL document CHEMBL1149244, “Novel azido and isothiocyanato analogues of [3-(4-phenylalkylpiperazin-1-yl)propyl]bis(4-fluorophenyl)amines as potential irreversible ligands for the dopamine transporter” (J Med Chem, 2004).

target: Sodium-dependent dopamine transporter (Rattus norvegicus, UniProt P23977); test: Displacement of [3H]WIN-35428 from DAT in Sprague-Dawley rat striatum
How it was run: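 Male Sprague-Dawley rat striatal membranes (homogenized in ice-cold modified Krebs-HEPES, pH 7.4; washed by centrifugation), 2.5 mg original wet weight per tube, preincubated 5 min with or without test compound. Nonspecific binding defined with 0.1 mM cocaine. Filtration on BSA-presoaked GF/B filters, scintillation counting. Triplicates. IC50 and Hill coefficient reported.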

Sequence of Sodium-dependent dopamine transporter (P23977 whole entry): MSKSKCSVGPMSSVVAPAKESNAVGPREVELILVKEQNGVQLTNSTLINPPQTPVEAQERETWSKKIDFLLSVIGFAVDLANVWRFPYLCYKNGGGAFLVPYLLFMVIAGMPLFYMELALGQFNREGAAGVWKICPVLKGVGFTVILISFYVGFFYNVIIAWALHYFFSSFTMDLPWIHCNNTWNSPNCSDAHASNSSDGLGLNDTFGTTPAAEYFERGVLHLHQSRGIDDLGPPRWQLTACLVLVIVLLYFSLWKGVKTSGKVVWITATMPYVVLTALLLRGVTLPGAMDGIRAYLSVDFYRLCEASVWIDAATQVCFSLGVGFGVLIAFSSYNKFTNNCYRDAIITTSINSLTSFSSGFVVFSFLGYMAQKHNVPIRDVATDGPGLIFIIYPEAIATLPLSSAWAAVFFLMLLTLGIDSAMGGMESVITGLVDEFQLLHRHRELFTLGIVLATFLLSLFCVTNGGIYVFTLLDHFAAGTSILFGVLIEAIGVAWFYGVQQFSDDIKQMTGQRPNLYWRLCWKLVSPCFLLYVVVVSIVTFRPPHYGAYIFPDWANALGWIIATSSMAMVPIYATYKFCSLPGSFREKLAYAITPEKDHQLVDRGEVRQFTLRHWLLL

IC50	SMILES
163 nM	[N-]=[N+]=Nc1ccc(CCN2CCN(CCCN(c3ccc(F)cc3)c3ccc(F)cc3)CC2)cc1I
75.4 nM	Fc1ccc(N(CCCN2CCN(Cc3ccc(N=C=S)cc3)CC2)c2ccc(F)cc2)cc1
282 nM	[N-]=[N+]=Nc1ccc(CCCN2CCN(CCCN(c3ccc(F)cc3)c3ccc(F)cc3)CC2)cc1I
68.3 nM	Fc1ccc(N(CCCN2CCN(CCc3ccc(N=C=S)cc3)CC2)c2ccc(F)cc2)cc1
242 nM	[N-]=[N+]=Nc1ccc(CN2CCN(CCCN(c3ccc(F)cc3)c3ccc(F)cc3)CC2)cc1I
95.5 nM	Fc1ccc(N(CCCN2CCN(CCCc3ccc(N=C=S)c(I)c3)CC2)c2ccc(F)cc2)cc1
19.5 nM	Fc1ccc(N(CCCN2CCN(CCCc3ccccc3)CC2)c2ccc(F)cc2)cc1
99.8 nM	Fc1ccc(N(CCCN2CCN(CCCc3ccc(N=C=S)cc3)CC2)c2ccc(F)cc2)cc1
66 nM	Fc1ccc(N(CCCN2CCN(CCc3ccc(N=C=S)c(I)c3)CC2)c2ccc(F)cc2)cc1
29.7 nM	Fc1ccc(N(CCCN2CCN(Cc3ccccc3)CC2)c2ccc(F)cc2)cc1

SMILES	IC50
[N-]=[N+]=Nc1ccc(CCN2CCN(CCOC(c3ccccc3)c3ccccc3)CC2)cc1I	5.61 nM
